Source: ChEMBL document CHEMBL3992547, “Antimicrobial activity of rhodanine-3-acetic acid derivatives” (Bioorg Med Chem, 2017)
Converted amounts (≈) assume the structure as drawn. The source made the active and inactive calls. No cut-off for these calls is given here.

Assays:
[1] = tested on: Staphylococcus aureus; assay: Antibacterial activity against Staphylococcus aureus CCM 4516/08 incubated for 48 hrs under dark condition by microdilution broth assay; assay type: functional; conditions: CCM 4516/08, 48 h
Method in brief: (§1)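 Broth microdilution per M07-A07, modified, in Mueller-Hinton broth adjusted to pH 7.4 (±0.2). Inoculum is prepared in sterile water to McFarland 0.5 (1.5 × 10⁸ CFU/mL). Plates are incubated in the dark at 35 °C in humid air. MIC is read after 24 and 48 h as at least 95% growth reduction versus control (IC₉₅).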

[2] = tested on: Mycobacterium kansasii; assay: Antimycobacterial activity against Mycobacterium kansasii isolate 6509/96 after 21 days by micromethod; assay type: functional; conditions: isolate 6509/96, 504 h
[3] = Solubility of the compound in Sula's semisynthetic medium up to 1 mM; assay type: physicochemical
[4] = tested on: Mycobacterium avium; assay: Antimycobacterial activity against Mycobacterium avium 330/88 measured after 14 days by micromethod; assay type: functional; conditions: 330/88, 336 h
[5] = tested on: Mycobacterium avium; assay: Antimycobacterial activity against Mycobacterium avium 330/88 measured after 21 days by micromethod; assay type: functional; conditions: 330/88, 504 h
[6] = tested on: Mycobacterium kansasii; assay: Antimycobacterial activity against Mycobacterium kansasii isolate 235/80 after 21 days by micromethod; assay type: functional; conditions: isolate 235/80, 504 h
[7] = tested on: Mycobacterium kansasii; assay: Antimycobacterial activity against Mycobacterium kansasii isolate 235/80 after 7 days by micromethod; assay type: functional; conditions: isolate 235/80, 168 h
[8] = tested on: Mycobacterium tuberculosis; assay: Antimycobacterial activity against Mycobacterium tuberculosis H37Rv 331/88 measured after 21 days by micromethod; assay type: functional; conditions: H37Rv 331/88, 504 h
[9] = tested on: Staphylococcus epidermidis; assay: Antibacterial activity against Staphylococcus epidermidis H 6966/08 incubated for 24 hrs under dark condition by microdilution broth assay; assay type: functional; conditions: H 6966/08, 24 h; method in brief: as §1
[10] = tested on: Staphylococcus aureus; assay: Antibacterial activity against methicillin-resistant Staphylococcus aureus H 5996/08 incubated for 24 hrs under dark condition by microdilution broth assay; assay type: functional; conditions: H 5996/08, 24 h
Method in brief: (§2)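 Microdilution broth method modified per M07-A07, in Mueller-Hinton broth adjusted to pH 7.4 (±0.2). Inoculum made in sterile water to 0.5 McFarland (1.5 × 10⁸ CFU/mL). Plates incubated in the dark at 35 °C in a humid atmosphere, with reads at 24 and 48 h. MIC taken as at least 95% growth reduction (IC₉₅) versus control.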

[11] = tested on: Klebsiella pneumoniae; assay: Antibacterial activity against Klebsiella pneumoniae D 11750/08 up to 500 uM incubated for 24 to 48 hrs under dark condition by microdilution broth assay; assay type: functional; method in brief: as §1
[12] = tested on: Enterococcus; assay: Antibacterial activity against Enterococcus sp. J 14365/08 incubated for 24 hrs under dark condition by microdilution broth assay; conditions: J 14365/08, 24 h
[13] = tested on: Lichtheimia corymbifera; assay: Antifungal activity against Absidia corymbifera 272 after 24 to 48 hrs hrs by microdilution broth assay; assay type: functional
Method in brief: (§3)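 Broth microdilution per CLSI M27-A3 and M38-A2 in RPMI 1640 with glutamine, buffered to pH 7.0 with MOPS. Compounds are diluted in DMSO. Final inoculum is 5 × 10³ CFU/mL for yeasts and 0.5–5 × 10⁴ CFU/mL for moulds. Plates are incubated in the dark at 35 °C in humid air and read visually and/or at 540 nm after 24 and 48 h. MIC is ≥80% growth reduction (IC₈₀) for yeasts and ≥50% (IC₅₀) for filamentous fungi.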

[14] = tested on: Escherichia coli; assay: Antibacterial activity against Escherichia coli CCM 4517 incubated for 24 hrs under dark condition by microdilution broth assay; assay type: functional; conditions: CCM 4517, 24 h; method in brief: as §1
[15] = tested on: Enterococcus; assay: Antibacterial activity against Enterococcus sp. J 14365/08 incubated for 48 hrs under dark condition by microdilution broth assay; conditions: J 14365/08, 48 h
[16] = tested on: Staphylococcus aureus; assay: Antibacterial activity against Staphylococcus aureus CCM 4516/08 incubated for 24 hrs under dark condition by microdilution broth assay; assay type: functional; conditions: CCM 4516/08, 24 h; method in brief: as §1
[17] = tested on: Staphylococcus aureus; assay: Antibacterial activity against methicillin-resistant Staphylococcus aureus H 5996/08 incubated for 48 hrs under dark condition by microdilution broth assay; assay type: functional; conditions: H 5996/08, 48 h; method in brief: as §2
[18] = tested on: Mycobacterium tuberculosis; assay: Antimycobacterial activity against Mycobacterium tuberculosis H37Rv 331/88 measured after 14 days by micromethod; assay type: functional; conditions: H37Rv 331/88, 336 h
[19] = tested on: Mycobacterium kansasii; assay: Antimycobacterial activity against Mycobacterium kansasii isolate 6509/96 after 14 days by micromethod; assay type: functional; conditions: isolate 6509/96, 336 h
[20] = tested on: Escherichia coli; assay: Antibacterial activity against Escherichia coli CCM 4517 incubated for 48 hrs under dark condition by microdilution broth assay; assay type: functional; conditions: CCM 4517, 48 h; method in brief: as §1
[21] = tested on: Klebsiella pneumoniae; assay: Antibacterial activity against ESBL positive Klebsiella pneumoniae J 14368/08 up to 500 uM incubated for 24 to 48 hrs under dark condition by microdilution broth assay; assay type: functional; method in brief: as §1
[22] = tested on: Mycobacterium kansasii; assay: Antimycobacterial activity against Mycobacterium kansasii isolate 235/80 after 14 days by micromethod; assay type: functional; conditions: isolate 235/80, 336 h
[23] = tested on: Mycobacterium kansasii; assay: Antimycobacterial activity against Mycobacterium kansasii isolate 6509/96 after 7 days by micromethod; assay type: functional; conditions: isolate 6509/96, 168 h
[24] = tested on: Pichia kudriavzevii; assay: Antifungal activity against Candida krusei E28 after 24 to 48 hrs hrs by microdilution broth assay; assay type: functional; method in brief: as §3
[25] = tested on: Pseudomonas aeruginosa; assay: Antibacterial activity against Pseudomonas aeruginosa CCM 1961 up to 500 uM incubated for 24 to 48 hrs under dark condition by microdilution broth assay; assay type: functional; method in brief: as §1
[26] = tested on: Staphylococcus epidermidis; assay: Antibacterial activity against Staphylococcus epidermidis H 6966/08 incubated for 48 hrs under dark condition by microdilution broth assay; assay type: functional; conditions: H 6966/08, 48 h; method in brief: as §1

Row | SMILES | MIC95 [1] | MIC [2] | solubility [3] | MIC [4] | MIC [5] | MIC [6] | MIC [7] | MIC [8] | MIC95 [9] | MIC95 [10] | Activity [11] | MIC95 [12] | Activity [13] | MIC95 [14] | MIC95 [15] | MIC95 [16] | MIC95 [17] | MIC [18] | MIC [19] | MIC95 [20] | other results
1 | O=C(CN1C(=O)CSC1=S)Nc1ccc([N+](=O)[O-])cc1 | 500 µM (≈ 156 µg/mL) | 1000 µM (≈ 311 µg/mL) | Soluble | 1000 µM (≈ 311 µg/mL) | 1000 µM (≈ 311 µg/mL) | 1000 µM (≈ 311 µg/mL) | 500 µM (≈ 156 µg/mL) | 500 µM (≈ 156 µg/mL) | 250 µM (≈ 77.8 µg/mL) | 500 µM (≈ 156 µg/mL) | inactive | 250 µM (≈ 77.8 µg/mL) | inactive | > 500 µM | 250 µM (≈ 77.8 µg/mL) | 500 µM (≈ 156 µg/mL) | 500 µM (≈ 156 µg/mL) | 500 µM (≈ 156 µg/mL) | 500 µM (≈ 156 µg/mL) | > 500 µM | Activity [21]: inactive; MIC [22]: 500 µM (≈ 156 µg/mL); MIC [23]: 500 µM (≈ 156 µg/mL); Activity [24]: inactive; Activity [25]: inactive; MIC95 [26]: 250 µM (≈ 77.8 µg/mL)
2 | O=C(O)CN1C(=O)/C(=C/c2cccc(O)c2)SC1=S | > 500 µM | 1000 µM (≈ 295 µg/mL) | Soluble | > 1000 µM | > 1000 µM | 1000 µM (≈ 295 µg/mL) | 1000 µM (≈ 295 µg/mL) | 1000 µM (≈ 295 µg/mL) | > 500 µM | 500 µM (≈ 148 µg/mL) | inactive | 500 µM (≈ 148 µg/mL) | inactive | > 500 µM | > 500 µM | > 500 µM | > 500 µM | 1000 µM (≈ 295 µg/mL) | 1000 µM (≈ 295 µg/mL) | > 500 µM | Activity [21]: inactive; MIC [22]: 1000 µM (≈ 295 µg/mL); MIC [23]: 500 µM (≈ 148 µg/mL); Activity [24]: inactive; Activity [25]: inactive; MIC95 [26]: > 500 µM
